Consider 17 molecules from PubChem BioAssay.

A short description of assay [1]: RPL19A-GFP modulators, yeast TOR pathway, confirmation, cell-based, S. cerevisiae, flow cytometry, cherry picks, mother/daughter gates (AID 2270;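 active = GFP response below 50% of the DMSO control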). Conditions: S. cerevisiae RPL19A-GFP strain, 3 h, at 10 µM, stronger effect = lower value, 100 = same GFP as DMSO wells. Background: In flow cytometry, cells or beads pass a laser one at a time.
Assay [2] in a line: LAP4-GFP expression modulators in yeast, confirmation, cell-based, cherry picks, flow cytometry, mother/daughter gates (AID 2271;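 active = GFP response above 150% of the DMSO control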;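 also: ratio of sample to DMSO plate mean so 100% equals DMSO level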). Conditions: S. cerevisiae LAP4-GFP strain, 3 h, at 10 µM, stronger effect = higher value, 100 means same as DMSO control. Summed up:
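Material – Alexa Fluor 633-labelled Saccharomyces cerevisiae GFP-fusion strain, single-plex · Incubation – compound exposure 3 h at 30 °C, end-over-end rotation · Measured by – GFP by flow cytometry · Measure – median GFP fluorescence as percent of plate-mean DMSO wells · Control set – positive rapamycin (400 ng/mL), negative DMSO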

A short description of assay [3]: modulators of MEP2-GFP levels in yeast, confirmation, S. cerevisiae, flow cytometry GFP, cherry picks (AID 2272;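 active = GFP response above 150% of the DMSO control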;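 also: ratio of well signal to plate DMSO mean so 100% equals DMSO level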). The note with it: S. cerevisiae MEP2-GFP strain, 3 h, at 10 µM, stronger effect = higher value.
The nature of assay [4]: AGP1-GFP expression modulators, hit retest, confirmation, cell-based, flow cytometry, S. cerevisiae, cherry picks (AID 2273).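 Also: median GFP channel fluorescence over the whole cell population gate.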 Conditions: S. cerevisiae AGP1-GFP strain, 3 h, at 10 µM.
A short description of assay [5]: modulators of CIT2-GFP expression in yeast, confirmation, S. cerevisiae, GFP fusion, cherry picks, mother/daughter gates (AID 2274). The note with it: S. cerevisiae CIT2-GFP strain, flow cytometry, 3 h, at 10 µM, stronger effect = higher value.
[6] abbreviates: measured here: daughter cell gate.
Where [7] appears, read: measured here: mother cell gate.
Setting [8] is: measured here: daughter cell gate response.
Setting [9] is: measured here: mother cell gate response.

SMILES strings stand for the structures. The source made the active and inactive calls.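 The calls were made as follows, unless noted: active = GFP response above 150% of the DMSO level; inconclusive = fewer than 70 events counted for a yeast strain; inactive = the rest.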

For the molecule `CCOC(=O)CNc1c(-c2ccccc2)nc2ccc(Cl)cn12`, the GFP response vs DMSO was 96% (inactive) in assay [1], 97.8% in assay [1] (setting [6]), 96.4% in assay [1] (setting [7]) and 97.5% (inactive) in assay [3]. For the same molecule, the GFP response relative to DMSO was 109% (inactive) in assay [2], 105% in assay [2] (setting [8]) and 114% in assay [2] (setting [9]). The GFP response, % of DMSO was 98% (inactive) in assay [4], 95% (inactive) in assay [5], 98.3% in assay [5] (setting [6]) and 93.3% in assay [5] (setting [7]).
Turning to `CCOC(=O)c1cnn(-c2cc(C)nc3c(-c4ccccc4)cnn23)c1N`, the GFP response vs DMSO in assay [1] is 96.7% (inactive); in assay [1] (setting [6]), 98.1%; in assay [1] (setting [7]) it was 95.4%; in assay [3] it was 103% (inactive). In addition, the GFP response relative to DMSO in assay [2] is 92.9% (inactive); in assay [2] (setting [8]), 92.9%; in assay [2] (setting [9]), 94.4%. In addition, the GFP response, % of DMSO was 89.3% (inactive) in assay [4], 98.6% (inactive) in assay [5], 97.6% in assay [5] (setting [6]) and 98.2% in assay [5] (setting [7]).
`CC(=O)c1sc2nc(C)c3c(c2c1N)CCCC3`: the GFP response vs DMSO is 89.4% (inactive) in assay [1], 88.5% in assay [1] (setting [6]), 89.3% in assay [1] (setting [7]) and 101% (inactive) in assay [3]. Besides, the GFP response relative to DMSO in assay [2] was 111% (inactive); in assay [2] (setting [8]), 104%; in assay [2] (setting [9]), 115%. Further, the GFP response, % of DMSO is 98.2% (inactive) in assay [4], 91.7% (inactive) in assay [5], 88.7% in assay [5] (setting [6]) and 92.6% in assay [5] (setting [7]).
On to `O=C1Nc2ccc(Br)cc2/C1=C/C1CC=CCC1` (configuration not stated), for which the GFP response vs DMSO is 106% (inactive) in assay [1], 100% in assay [1] (setting [6]), 105% in assay [1] (setting [7]) and 133% (inactive) in assay [3]. Besides, the GFP response relative to DMSO was 131% (inactive) in assay [2], 122% in assay [2] (setting [8]) and 135% in assay [2] (setting [9]). The GFP response, % of DMSO was 111% (inactive) in assay [4], 108% (inactive) in assay [5], 108% in assay [5] (setting [6]) and 104% in assay [5] (setting [7]).
For the molecule `Cc1cccn2c(=O)c(/C=C(\C#N)C(=O)NC3CCS(=O)(=O)C3)c(N3CCC(C(N)=O)CC3)nc12` (configuration not stated), the GFP response vs DMSO in assay [1] was 101% (inactive); in assay [1] (setting [6]) it was 98.6%; in assay [1] (setting [7]), 102%; in assay [3], 99% (inactive). The GFP response relative to DMSO in assay [2] is 98.2% (inactive); in assay [2] (setting [8]), 97.5%; in assay [2] (setting [9]), 98.4%. In addition, the GFP response, % of DMSO in assay [4] is 89.7% (inactive); in assay [5] it was 97.3% (inactive); in assay [5] (setting [6]), 97.4%; in assay [5] (setting [7]), 96.8%.
As for `C=CCn1cc(/C=C/c2cc[n+](C)cc2)c2ccccc21`, the GFP response vs DMSO in assay [1] is 102% (inactive); in assay [1] (setting [6]), 99.6%; in assay [1] (setting [7]), 103%; in assay [3], 120% (inactive). For the same molecule, the results for the GFP response relative to DMSO in assay [2], in assay [2] (setting [8]) and in assay [2] (setting [9]) were 108% (inactive), 107% and 108%, respectively. The GFP response, % of DMSO in assay [4] is 97.8% (inactive); in assay [5] it was 125% (inactive); in assay [5] (setting [6]) it was 119%; in assay [5] (setting [7]), 127%.
On to `COc1cccc(OCC(=O)N2CCCc3ccccc32)c1`, for which the GFP response vs DMSO was 97.8% (inactive) in assay [1], 97% in assay [1] (setting [6]), 97.1% in assay [1] (setting [7]) and 99.3% (inactive) in assay [3]. Moreover, the figures for the GFP response relative to DMSO in assay [2], in assay [2] (setting [8]) and in assay [2] (setting [9]) were 101% (inactive), 105% and 102%, respectively. Moreover, the GFP response, % of DMSO in assay [4] is 100% (inactive); in assay [5], 95.8% (inactive); in assay [5] (setting [6]), 97.6%; in assay [5] (setting [7]), 94.9%.
With `CS(=O)(=O)Nc1ccc(C2=NN(S(C)(=O)=O)C(c3ccccc3)C2)cc1` (configuration not stated), the GFP response vs DMSO is 98.7% (inactive) in assay [1], 98.1% in assay [1] (setting [6]), 98.6% in assay [1] (setting [7]) and 157% (inactive) in assay [3]. Moreover, the GFP response relative to DMSO is 133% (inactive) in assay [2], 138% in assay [2] (setting [8]) and 129% in assay [2] (setting [9]). In addition, the GFP response, % of DMSO is 115% (inactive) in assay [4], 114% (inactive) in assay [5], 112% in assay [5] (setting [6]) and 114% in assay [5] (setting [7]).
For the molecule `CCOC(=O)CNc1c(-c2ccc(O)cc2)nc2ccc(Cl)cn12`, the GFP response vs DMSO was 101% (inactive) in assay [1], 99.8% in assay [1] (setting [6]), 101% in assay [1] (setting [7]) and 102% (inactive) in assay [3]. Also, the GFP response relative to DMSO in assay [2] is 96.5% (inactive); in assay [2] (setting [8]), 95%; in assay [2] (setting [9]), 97.5%. In addition, the GFP response, % of DMSO in assay [4] is 95.4% (inactive); in assay [5], 96.4% (inactive); in assay [5] (setting [6]), 96.4%; in assay [5] (setting [7]), 95.6%.
Turning to `Cc1ccc(C)c(-c2nnc(NC(=O)c3ccc([N+](=O)[O-])o3)o2)c1`, the GFP response vs DMSO was 101% (inactive) in assay [1], 95.7% in assay [1] (setting [6]), 101% in assay [1] (setting [7]) and 107% (inactive) in assay [3]. The GFP response relative to DMSO in assay [2] was 115% (inactive); in assay [2] (setting [8]), 114%; in assay [2] (setting [9]), 116%. Moreover, the GFP response, % of DMSO is 91.6% (inactive) in assay [4], 90.1% (inactive) in assay [5], 90.2% in assay [5] (setting [6]) and 87% in assay [5] (setting [7]).
As for `COc1ccccc1Oc1ccc(S(=O)(=O)N2CCCC2)cc1`, the GFP response vs DMSO is 102% (inactive) in assay [1], 100% in assay [1] (setting [6]), 103% in assay [1] (setting [7]) and 95.7% (inactive) in assay [3]. Further, the GFP response relative to DMSO in assay [2] is 91.4% (inactive); in assay [2] (setting [8]) it was 91%; in assay [2] (setting [9]), 95.2%. Also, the GFP response, % of DMSO in assay [4] is 93.5% (inactive); in assay [5], 93.9% (inactive); in assay [5] (setting [6]), 94.8%; in assay [5] (setting [7]), 92.3%.
Regarding `C[C@@H](C(=O)Nc1nc2ccc(F)cc2s1)N1C(=O)C2CC=CCC2C1=O` (some centres not stated), the GFP response vs DMSO in assay [1] was 98.7% (inactive); in assay [1] (setting [6]), 97.8%; in assay [1] (setting [7]), 98.5%; in assay [3] it was 102% (inactive). Moreover, the GFP response relative to DMSO in assay [2] was 103% (inactive); in assay [2] (setting [8]), 101%; in assay [2] (setting [9]), 104%. Besides, the GFP response, % of DMSO in assay [4] is 99.7% (inactive); in assay [5] it was 101% (inactive); in assay [5] (setting [6]), 100%; in assay [5] (setting [7]) it was 100%.
With `CCCS(=O)(=O)N1CCC(C(=O)c2cccc(C(F)(F)F)c2)CC1`, the GFP response vs DMSO is 98.8% (inactive) in assay [1], 97% in assay [1] (setting [6]), 98.2% in assay [1] (setting [7]) and 100% (inactive) in assay [3]. The GFP response relative to DMSO in assay [2] was 101% (inactive); in assay [2] (setting [8]) it was 98.7%; in assay [2] (setting [9]) it was 102%. The GFP response, % of DMSO was 97.8% (inactive) in assay [4], 91.3% (inactive) in assay [5], 93.2% in assay [5] (setting [6]) and 89.1% in assay [5] (setting [7]).
Turning to `O=C(CSc1cccc[n+]1[O-])CSc1cccc[n+]1[O-]`, the GFP response vs DMSO in assay [1] was 97.8% (inactive); in assay [1] (setting [6]), 101%; in assay [1] (setting [7]), 95%; in assay [3] it was 103% (inactive). For the same molecule, the results for the GFP response relative to DMSO in assay [2], in assay [2] (setting [8]) and in assay [2] (setting [9]) were 119% (inactive), 116% and 120%, respectively. Moreover, the GFP response, % of DMSO is 103% (inactive) in assay [4], 97.2% (inactive) in assay [5], 101% in assay [5] (setting [6]) and 98.2% in assay [5] (setting [7]).
With `COc1cccc(/C=N/Nc2nc(-c3cccnc3)nc3ccccc23)c1`, the GFP response vs DMSO in assay [1] is 94.7% (inactive); in assay [1] (setting [6]) it was 93.3%; in assay [1] (setting [7]) it was 93.5%; in assay [3], 106% (inactive). Besides, the GFP response relative to DMSO in assay [2] is 104% (inactive); in assay [2] (setting [8]) it was 101%; in assay [2] (setting [9]), 106%. Also, the GFP response, % of DMSO was 101% (inactive) in assay [4], 103% (inactive) in assay [5], 103% in assay [5] (setting [6]) and 100% in assay [5] (setting [7]).
For the molecule `COc1cc(NC(=O)c2c(OC)cccc2OC)ccc1NC(=O)c1cc2ccccc2o1`, the GFP response vs DMSO is 96% (inactive) in assay [1], 95.5% in assay [1] (setting [6]), 96.5% in assay [1] (setting [7]) and 102% (inactive) in assay [3]. Further, the GFP response relative to DMSO in assay [2] is 109% (inactive); in assay [2] (setting [8]), 104%; in assay [2] (setting [9]) it was 108%. The GFP response, % of DMSO in assay [4] was 95.4% (inactive); in assay [5], 96.4% (inactive); in assay [5] (setting [6]), 98.3%; in assay [5] (setting [7]), 93.3%.
Consider `Nc1ccc(C(=O)N/N=C/c2ccccc2)cc1`, for which the GFP response vs DMSO in assay [1] was 105% (inactive); in assay [1] (setting [6]) it was 102%; in assay [1] (setting [7]), 106%; in assay [3], 101% (inactive). Besides, the GFP response relative to DMSO in assay [2] was 102% (inactive); in assay [2] (setting [8]) it was 99.1%; in assay [2] (setting [9]) it was 102%. Also, the GFP response, % of DMSO in assay [4] is 108% (inactive); in assay [5], 100% (inactive); in assay [5] (setting [6]), 101%; in assay [5] (setting [7]), 99.3%.
